Where a name gives a salt, the structure may show the parent alone.
Key:
4T1 = assay: Antiproliferative activity against mouse 4T1 cells measured after 72 hrs by MTT assay; assay type: functional, cell-based; details: 4T1, 72 h
How it was run: (§1)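 MTT antiproliferation assay on human breast cancer lines MDA-MB-231, SUM-159, MCF-7 and Bcap-37 and on mouse 4T1 breast cancer cells. IC50 values were taken from the MTT read-out. Adriamycin served as the positive control.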

SUM-159-PT [1] = assay: Antiproliferative activity against human SUM159 cells measured after 72 hrs by MTT assay; assay type: functional, cell-based; how it was run: as §1
MDA-MB-231 [2] = assay: Antiproliferative activity against human MDA-MB-231 cells measured after 72 hrs by MTT assay; assay type: functional, cell-based; details: MDA-MB-231, 72 h; how it was run: as §1
Bcap37 = assay: Antiproliferative activity against human Bcap37 cells measured after 72 hrs by MTT assay; assay type: functional, cell-based; details: Bcap37, 72 h; how it was run: as §1
MCF7 = assay: Antiproliferative activity against human MCF7 cells measured after 72 hrs by MTT assay; assay type: functional, cell-based; details: MCF7, 72 h; how it was run: as §1
MDA-MB-231 [3] = assay: Potency index, ratio of parthenolide IC50 to test compound IC50 for human MDA-MB-231 cells; assay type: functional
[4] = Therapeutic index, ratio of IC50 for mouse 3T3 cells to IC50 for mouse 4T1 cells; assay type: toxicity; details: 3T3 cells and 4T1 cells, read-out: Ratio IC50
NIH3T3 = assay: Cytotoxicity against mouse 3T3 cells measured after 72 hrs by MTT assay; assay type: cell-based; details: NIH3T3, 72 h
How it was run: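 Cytotoxicity was measured by MTT on normal 3T3 mouse embryonic fibroblasts, with IC50 from the MTT read-out.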

SUM-159-PT [5] = assay: Induction of apoptosis in human SUM159 cells assessed as late apoptotic cells at 0.5 uM measured after 48 hrs by Annexin-V APC/propidium iodide staining based flow cytometry (reference value: 1.45%); assay type: functional
How it was run: (§2)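 SUM-159 cells were exposed at 0, 0.2 and 0.5 µM, then stained with annexin V/PI and analysed by flow cytometry. Early apoptosis was annexin V+/PI−, late apoptosis annexin V+/PI+, and total apoptosis was the sum of the two.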

SUM-159-PT [6] = assay: Induction of apoptosis in human SUM159 cells assessed as early apoptotic cells at 0.5 uM measured after 48 hrs by Annexin-V APC/propidium iodide staining based flow cytometry (reference value: 2.5%); assay type: functional; how it was run: as §2
SUM-159-PT [7] = assay: Induction of apoptosis in human SUM159 cells assessed as necrotic cells at 0.5 uM measured after 48 hrs by Annexin-V APC/propidium iodide staining based flow cytometry (reference value: 0.152%); assay type: functional; how it was run: as §2
SUM-159-PT [8] = assay: Induction of apoptosis in human SUM159 cells assessed as viable cells at 0.5 uM measured after 48 hrs by Annexin-V APC/propidium iodide staining based flow cytometry (reference value: 95.9%); assay type: functional; details: read-out: Activity; how it was run: as §2

| IC50 (4T1) | IC50 (MDA-MB-231 [2]) | IC50 (MCF7) | Structure (SMILES) | IC50 (SUM-159-PT [1]) | IC50 (Bcap37) | other results |
| --- | --- | --- | --- | --- | --- | --- |
| 1410 nM | 550 nM | 890 nM | C=C1C(=O)O[C@H]2[C@H]1CC/C(COC(=O)/C=C/c1ccc(OC)cc1OC)=C\CC[C@@]1(C)O[C@@H]21 | 800 nM | 1150 nM | – |
| 630 nM | 950 nM | 1390 nM | C=C1C(=O)O[C@H]2[C@H]1CC/C(COC(=O)/C=C/c1cc(OC)c(OC)c(OC)c1)=C\CC[C@@]1(C)O[C@@H]21 | 860 nM | 1960 nM | – |
| – | 1350 nM | – | C=C1C(=O)O[C@H]2[C@H]1CC/C(COC(=O)/C=C/c1ccccc1)=C\CC[C@@]1(C)O[C@@H]21 | – | – | Ratio IC50 (MDA-MB-231 [3]): 2 |
| 800 nM | 800 nM | – | COc1cccc2c1C(=O)c1c(O)c3c(c(O)c1C2=O)C[C@@](O)(C(=O)CO)C[C@@H]3O[C@H]1C[C@H](N)[C@H](O)[C@H](C)O1 [DOXORUBICIN HYDROCHLORIDE] | – | – | selectivity ratio [4]: 0.45; IC50 (NIH3T3): 360 nM |
| 4090 nM | 3480 nM | 2680 nM | C=C1C(=O)O[C@@H]2C3O[C@]3(C)CC/C=C(\C)CC[C@@H]12 (stereo partly drawn) | 3060 nM | 4630 nM | Activity (SUM-159-PT [5]): 1.1%; Activity (SUM-159-PT [6]): 2.49%; Activity (SUM-159-PT [7]): 0.049%; viability at 0.5 µM (SUM-159-PT [8]): 96.4% |
| 180 nM | 340 nM | 290 nM | C=C1C(=O)O[C@H]2[C@H]1CC/C(COC(=O)/C=C/c1ccccc1OCC)=C\CC[C@@]1(C)O[C@@H]21 | 210 nM | 420 nM | Ratio IC50 (MDA-MB-231 [3]): 10 |
| 1160 nM | 740 nM | 2010 nM | C=C1C(=O)O[C@H]2[C@H]1CC/C(COC(=O)/C=C/c1ccccc1C(F)(F)F)=C\CC[C@@]1(C)O[C@@H]21 | 850 nM | 1890 nM | – |
| – | 1760 nM | – | C=C1C(=O)O[C@H]2[C@H]1CC/C(COC(=O)/C(C)=C/c1cc(OC)ccc1OC)=C\CC[C@@]1(C)O[C@@H]21 | – | – | – |
| – | 1880 nM | – | C=C1C(=O)O[C@H]2[C@H]1CC/C(COC(=O)CCc1cc(OC)ccc1OC)=C\CC[C@@]1(C)O[C@@H]21 | – | – | – |
| – | 1930 nM | – | C=C1C(=O)O[C@H]2[C@H]1CC/C(COC(=O)/C=C/c1ccc([N+](=O)[O-])cc1)=C\CC[C@@]1(C)O[C@@H]21 | – | – | – |
| – | 7600 nM | – | COc1cccc(OC)c1/C=C/C(=O)OC/C1=C/CC[C@@]2(C)O[C@H]2[C@H]2OC(=O)[C@@H](C)[C@@H]2CC1 | – | – | – |
| – | 1790 nM | – | C=C1C(=O)O[C@H]2[C@H]1CC/C(COC(=O)/C=C/c1ccccc1C)=C\CC[C@@]1(C)O[C@@H]21 | – | – | – |
| 520 nM | 460 nM | 420 nM | C=C1C(=O)O[C@H]2[C@H]1CC/C(COC(=O)/C=C/c1ccccc1OC)=C\CC[C@@]1(C)O[C@@H]21 | 350 nM | 680 nM | – |
| – | 2020 nM | – | C=C1C(=O)O[C@H]2[C@H]1CC/C(COC(=O)/C(=C/c1cc(OC)ccc1OC)c1ccc(Cl)cc1)=C\CC[C@@]1(C)O[C@@H]21 | – | – | – |
| 1480 nM | 830 nM | 2150 nM | C=C1C(=O)O[C@H]2[C@H]1CC/C(COC(=O)/C=C/c1cccc(C(F)(F)F)c1)=C\CC[C@@]1(C)O[C@@H]21 | 640 nM | 1860 nM | – |
| – | 2350 nM | – | C=C1C(=O)O[C@H]2[C@H]1CC/C(COC(=O)/C(C#N)=C/c1cc(OC)ccc1OC)=C\CC[C@@]1(C)O[C@@H]21 | – | – | – |
| 340 nM | 260 nM | 260 nM | C=C1C(=O)O[C@H]2[C@H]1CC/C(COC(=O)/C=C/c1cc(OC)ccc1OC)=C\CC[C@@]1(C)O[C@@H]21 | 260 nM | 550 nM | Ratio IC50 (MDA-MB-231 [3]): 14 |
| – | 1740 nM | – | C=C1C(=O)O[C@H]2[C@H]1CC/C(COC(=O)/C=C/c1cccc(OC)c1OC)=C\CC[C@@]1(C)O[C@@H]21 | – | – | – |
| – | 2270 nM | – | C=C1C(=O)O[C@H]2[C@H]1CC/C(COC(=O)/C=C/c1ccc(C)cc1)=C\CC[C@@]1(C)O[C@@H]21 | – | – | – |
| – | 6800 nM | – | COc1ccc(OC)c(/C=C/C(=O)OC/C2=C/CC[C@@]3(C)O[C@H]3[C@H]3OC(=O)[C@@H](C)[C@@H]3CC2)c1 | – | – | – |
| – | 1330 nM | – | C=C1C(=O)O[C@H]2[C@H]1CC/C(COC(=O)/C=C/c1ccc(C(C)C)cc1)=C\CC[C@@]1(C)O[C@@H]21 | – | – | – |

Reference: ChEMBL document CHEMBL4316595, “Synthesis and structure-activity relationship studies of parthenolide derivatives as potential anti-triple negative breast cancer agents” (Eur J Med Chem, 2019)
